Assay results: PubChem BioAssay
Results filed as inconclusive are left out.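 How the source made its calls, unless noted: active means cell viability at or below a set limit in both duplicate runs, the limit being the all-compound median minus 4 SD (cut at about 23% in these data, passing the limit was not always enough); inconclusive means no clear call, values can overlap the other calls; inactive means the rest.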

Experiments:
[1] = S. cerevisiae growth inhibition in permissive medium (OD615), pilot counter-assay for S. cerevisiae lifespan shortening project, permissive growth control (AID 705;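 active means growth inhibition above 25% in both replicates, a cutoff set 3 SD above the mean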); details: OD615, 24 h, at 10 µM, active compounds read high
Summary of the method: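 Material: engineered DeaD yeast; Compound: one dose 10 µM, DMSO 0.25% final; Detection: absorbance (optical density) at 615 nm; Buffer or medium: permissive raffinose/galactose medium; Timing: 24 h exposure, 30 °C.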

[2] = S. cerevisiae growth inhibition in restrictive medium, OD615, pilot screen, restrictive growth control, yeast lifespan reduction project (AID 706;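 active means growth inhibition above a set limit, 3 SD over mean compound inhibition, in both replicates, cut at about 43% in these data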;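 further: modified DeaD lifespan yeast strain shifted to restrictive glucose medium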); details: OD615, 48 h, at 10 µM, active compounds read high
Summary of the method: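 Buffer or medium: restrictive glucose medium (CSMM-D); test system: modified S. cerevisiae; doses: single dose of 10 µM compound final, 0.25% DMSO; schedule: 48 h compound exposure at 30 °C; detection: absorbance (optical density) measured at 615 nm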

[3] = doxorubicin toxicity protection in MRP-1 cells – H69AR cells, CellTiter-Glo, duplicate, MRP-1 activator project, pilot screen (AID 807;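 active means viability increase at or above a cutoff of the median across tested compounds plus 3 SD, cut at about 8.5% in these data, passing the limit was not always enough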;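 further: compound pretreatment 18-22 h then 72 h combined with doxorubicin; 0% = doxorubicin alone and 100% = vehicle without doxorubicin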); details: H69AR viability with doxorubicin, CellTiter-Glo luminescence; at 10 µM; active compounds read high
[4] = viability of HCT116 without oncogenic beta-catenin – human colon tumor cells, pilot screen (AID 823); details: HCT116 beta-catenin knockout viability, CellTiter-Glo, 60 h; at 10 µM; active compounds read low;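 further: 0% = wells killed by 20 µM Hyamine and 100% = untreated DMSO cell wells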
[5] = viability of PTEN-null HCT116 cells – cell-based, HCT116 clonal line, CellTiter-Glo, pilot screen (AID 824;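 active means viability at or below 27.92% in each of two runs, the all-compound median minus 4 SD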;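 further: 0% = 20 µM Hyamine control and 100% = vehicle cell control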); details: HCT116 PTEN-deleted viability, 60 h, at 10 µM, active compounds read low
[6] = RAM pathway blockade in budding yeast – dse1pr::URA3 reporter, 5-FOA selection, pilot screen (AID 869;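 active means inhibition over a set limit, the all-compound mean plus 3 SD, in both replicate runs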;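 further: 0% = DMSO wells with no growth and 100% = 10 µM 1-NA-PP1 with full growth; RAM network block rescues cells from 5-FOA so hits raise OD615 growth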); details: S. cerevisiae dse1pr::URA3 5-FOA growth, OD615, 2 d; at 10 µM; active compounds read high; strain carries analog-sensitive mutant Cbk1 kinase
[7] = RAM signaling pathway blockade in yeast – S. cerevisiae, Pdr1DBD-CYC8 efflux-inhibited sensitized strain, primary screen (AID 1298;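 active means RAM network inhibition above 8.4% in each of two replicates, 3 SD over the compound average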;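 further: 0% = DMSO untreated cells without growth and 100% = 10 µM 1-NA-PP1 full growth; higher means more yeast growth rescued from 5-FOA killing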); details: S. cerevisiae cbk1-as DSE1-URA3 strain, 5-FOA growth OD615, 2 d; at 50 µM; active compounds read high

Cc1ccc(C)c(C(=O)N(Cc2nc(-c3ccc(Cl)cc3)no2)C(C)C)c1
inactive: growth inhibition [1] -8.99% | growth inhibition [2] -16.6% | viability increase [3] -0.54% | viability [4] 56.5% | viability [5] 62.6% | inhibition [6] 1.21% | RAM network inhibition [7] 4.04%

Cc1noc(NS(=O)(=O)c2ccc(NC(=O)c3cnc4scc(C)n4c3=O)cc2)c1C
inactive: growth inhibition [1] -2.39% | growth inhibition [2] -5.18% | viability increase [3] 1.99% | viability [4] 101% | viability [5] 101% | inhibition [6] 2.61% | RAM network inhibition [7] 6.1%

CN(C)c1ccc(C(=O)Nc2nc3c(s2)CCCC3)cc1
inactive: growth inhibition [1] 9.25% | growth inhibition [2] -3.03% | viability increase [3] -0.42% | viability [4] 69.7% | viability [5] 72.4% | inhibition [6] 0.905% | RAM network inhibition [7] 1.19%

CCOc1ccc(OCC)c(NC(=O)C2CCCN2S(=O)(=O)c2cccc3cccnc23)c1 (centres undefined)
inactive: growth inhibition [1] -0.54% | growth inhibition [2] 8.82% | viability increase [3] -3.84% | viability [4] 69.8% | viability [5] 65.7% | inhibition [6] -0.48% | RAM network inhibition [7] 5.36%

Cc1noc(C)c1S(=O)(=O)N(CC(=O)NCc1ccc2c(c1)OCO2)c1ccc(C(C)C)cc1
inactive: growth inhibition [1] -13.7% | growth inhibition [2] -8.46% | viability increase [3] -2.92% | viability [4] 82.7% | viability [5] 76.2% | inhibition [6] -0.54% | RAM network inhibition [7] 6.57%

COc1cccc(C2c3c(oc4cc(C)c(C)cc4c3=O)C(=O)N2CCCN(C)C)c1 (centres undefined)
inactive: growth inhibition [1] -8.88% | growth inhibition [2] 0.12% | viability increase [3] -3.94% | viability [4] 93.6% | viability [5] 94.6% | inhibition [6] 0.885% | RAM network inhibition [7] 1.83%

CC12CN3CC(C)(CN(C1)C3c1ccc3ccccc3c1O)C2=O (centres undefined)
inactive: growth inhibition [1] -10.8% | growth inhibition [2] -19.3% | viability increase [3] -0.54% | viability [4] 101% | viability [5] 100% | inhibition [6] -0.515% | RAM network inhibition [7] -0.68%

CCC(C)NC(=O)c1c(-c2cc(Cl)c(OC)c(Cl)c2)noc1C (centres undefined)
inactive: growth inhibition [1] -15% | growth inhibition [2] -11.9% | viability increase [3] 0.42% | viability [4] 96.7% | viability [5] 93% | inhibition [6] 0.895% | RAM network inhibition [7] 5.69%

Oc1cc(Cc2ccccc2)cnc1CN1CCOCC1
inactive: growth inhibition [1] 1.49% | growth inhibition [2] 2.83% | viability increase [3] -0.73% | viability [4] 96.8% | viability [5] 87.3% | inhibition [6] 0.81% | RAM network inhibition [7] 1.51%

COc1ccc(Cl)cc1NC(=O)c1cnc2sccn2c1=O
inactive: growth inhibition [1] -6.94% | growth inhibition [2] 9.97% | viability increase [3] -5.14% | viability [4] 82.9% | viability [5] 82.6% | inhibition [6] 4.45% | RAM network inhibition [7] 6.59%

COc1ccc(NC(=O)C2CCN(S(=O)(=O)c3ccc(OC)c(OC)c3)CC2)c(OC)c1
inactive: growth inhibition [1] -1.19% | growth inhibition [2] 4.12% | viability increase [3] -0.83% | viability [4] 94.7% | viability [5] 88.6% | inhibition [6] 1% | RAM network inhibition [7] 1.41%

COc1ccc(C)cc1NC(=O)c1nnn(CCc2ccccc2)c1N
inactive: growth inhibition [1] -5.25% | growth inhibition [2] -3.95% | viability increase [3] -5.29% | viability [4] 85.8% | viability [5] 81.5% | inhibition [6] 2.73% | RAM network inhibition [7] 3.9%

CCOC(=O)c1cccc(NC(=O)C2CCCN2S(=O)(=O)c2cccc3cccnc23)c1 (centres undefined)
inactive: growth inhibition [1] -9.1% | growth inhibition [2] -2.39% | viability increase [3] -3.02% | viability [4] 92% | viability [5] 89.8% | inhibition [6] 1.41% | RAM network inhibition [7] -1.53%

O=C(NCC1CCCO1)c1ccc2c(=O)n(CCc3ccccc3)c(=O)[nH]c2c1 (centres undefined)
inactive: growth inhibition [1] -3.02% | growth inhibition [2] -27% | viability increase [3] -1.15% | viability [4] 104% | viability [5] 102% | inhibition [6] 4.28% | RAM network inhibition [7] 3.8%

Cc1ccc2sc(NC(=O)CN3C(=O)CCC3=O)nc2c1C
inactive: growth inhibition [1] -10.4% | growth inhibition [2] -12.7% | viability increase [3] 2.23% | viability [4] 114% | viability [5] 109% | inhibition [6] 0.805% | RAM network inhibition [7] 2.15%

CCOCCn1c(SCc2ccccc2)nc2c1c(=O)[nH]c(=O)n2C
inactive: growth inhibition [1] -16.6% | growth inhibition [2] -27.6% | viability increase [3] -1.41% | viability [4] 104% | viability [5] 96.7% | inhibition [6] 0.205% | RAM network inhibition [7] 7.51%

CCOC(=O)C1C(=O)OC2(CCOC(C)(C)C2)C1C(=O)OCC (centres undefined)
inactive: growth inhibition [1] 1.65% | growth inhibition [2] 7.69% | viability increase [3] -0.15% | viability [4] 105% | viability [5] 100% | inhibition [6] 1.38% | RAM network inhibition [7] 0.98%

NC(=O)c1cccc(S(=O)(=O)N2CC(c3ccccc3)CC2=O)c1 (centres undefined)
inactive: growth inhibition [1] -15.8% | growth inhibition [2] -15% | viability increase [3] -1.11% | viability [4] 99.5% | viability [5] 96.1% | inhibition [6] 0.075% | RAM network inhibition [7] -0.76%

CCCn1c(CN2CCCCC2CC)nc2c1c(=O)n(C)c(=O)n2C (centres undefined)
inactive: growth inhibition [1] -3.98% | growth inhibition [2] -17.3% | viability increase [3] 0.61% | viability [4] 93.9% | viability [5] 90.4% | inhibition [6] 0.045% | RAM network inhibition [7] 4.81%

N#CC1=C2SCN(c3ccccc3)CN2C(=O)CC1c1c(Cl)cccc1Cl (centres undefined)
inactive: growth inhibition [1] -3.85% | growth inhibition [2] 18.9% | viability increase [3] -7.7% | viability [4] 84.3% | viability [5] 93% | inhibition [6] 1.14% | RAM network inhibition [7] 4.42%

NC(=O)CSc1ncc(-c2ccccc2)[nH]1
inactive: growth inhibition [1] -4.49% | growth inhibition [2] -3.75% | viability increase [3] -3.58% | viability [4] 101% | viability [5] 93.7% | inhibition [6] 0.715% | RAM network inhibition [7] 4.43%

COc1ccc(C(=O)N2CCN(c3ccc(C)cc3C)CC2)cc1OC
inactive: growth inhibition [1] -12.4% | growth inhibition [2] -0.18% | viability increase [3] 3.24% | viability [4] 72.9% | viability [5] 85.7% | inhibition [6] 1.66% | RAM network inhibition [7] 2.92%

O=C(Cn1cc2c(n1)CCCCC2)NCCN1CCOCC1
inactive: growth inhibition [1] 7.15% | growth inhibition [2] 10.1% | viability increase [3] -0.25% | viability [4] 107% | viability [5] 97.3% | inhibition [6] 2% | RAM network inhibition [7] 2.18%

O=C(Cn1c(N2CCN(c3ccccc3)CC2)nc2ccccc21)c1ccccc1
inactive: growth inhibition [1] -10.3% | growth inhibition [2] -9.96% | viability increase [3] -3.76% | viability [4] 84.3% | viability [5] 93.6% | inhibition [6] 2.6% | RAM network inhibition [7] 4.62%

CCOc1ccc(NC(=O)N2CCC(n3c(=O)[nH]c4ccccc43)CC2)cc1
inactive: growth inhibition [1] -13.3% | growth inhibition [2] -22% | viability increase [3] 6.11% | viability [4] 83.2% | viability [5] 84.2% | inhibition [6] 1.9% | RAM network inhibition [7] 2.37%

Cc1ccc(-n2c3c(cc(C(=O)NCc4ccco4)c2=O)C(=O)CC(C)(C)C3)cc1
inactive: growth inhibition [1] -5.76% | growth inhibition [2] -4.77% | viability increase [3] -5.37% | viability [4] 83% | viability [5] 85.6% | inhibition [6] -0.235% | RAM network inhibition [7] 3.42%

Cc1nn(C)cc1CN(C)C(=O)c1sc2cccc(Cl)c2c1Cl
inactive: growth inhibition [1] -4.77% | growth inhibition [2] 5.83% | viability increase [3] 0.61% | viability [4] 84.1% | viability [5] 82.1% | inhibition [6] -0.12% | RAM network inhibition [7] 3.58%
